Bioassay records from PubChem.
Neddylation inh = inhibitors of cullin neddylation, primary screen, biochemical, TR-FRET, uHTS, NAE and Ubc12; AID 651699, 2012; hit rate 0.58% among 360,000; calls only at 25 µM; in the data active means inhibition above about 36%
Target sequence (P61081 whole entry, looked up): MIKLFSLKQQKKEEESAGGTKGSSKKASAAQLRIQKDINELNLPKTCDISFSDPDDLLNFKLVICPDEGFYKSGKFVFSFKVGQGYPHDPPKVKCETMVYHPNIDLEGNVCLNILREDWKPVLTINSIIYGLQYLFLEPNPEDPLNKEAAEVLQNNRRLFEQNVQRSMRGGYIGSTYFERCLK
Target sequence (Q13564 whole entry, looked up): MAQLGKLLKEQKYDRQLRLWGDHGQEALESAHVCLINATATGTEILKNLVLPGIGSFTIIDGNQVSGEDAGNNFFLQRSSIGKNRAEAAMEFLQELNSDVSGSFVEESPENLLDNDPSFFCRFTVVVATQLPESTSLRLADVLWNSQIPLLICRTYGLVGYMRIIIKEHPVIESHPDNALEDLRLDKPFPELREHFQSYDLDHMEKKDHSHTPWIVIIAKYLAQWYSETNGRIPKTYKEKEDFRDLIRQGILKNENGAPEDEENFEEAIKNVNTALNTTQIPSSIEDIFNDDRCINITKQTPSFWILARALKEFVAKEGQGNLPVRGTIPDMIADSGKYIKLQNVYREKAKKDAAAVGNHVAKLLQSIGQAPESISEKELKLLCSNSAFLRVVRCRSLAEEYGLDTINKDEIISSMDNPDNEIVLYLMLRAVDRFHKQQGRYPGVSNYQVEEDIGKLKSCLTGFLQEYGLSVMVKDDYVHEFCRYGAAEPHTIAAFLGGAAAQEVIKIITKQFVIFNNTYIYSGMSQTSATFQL
MT1-MMP act inh = blockers of MT1-MMP proenzyme processing, primary screen, HT1080 RFP-PRO-GFP cells, GFP/RFP fluorescence. GFP/RFP ratio fluorescence, overnight; percent of plate control window, DMSO zero. Matrix metalloproteinase-14 (Homo sapiens), P50281. hit rate 0.061% among 360,000. GFP/RFP ratio change, % at 20 µM;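 active means GFP/RFP ratio change of at least 30% with cell ATP level not reduced by more than half and red fluorescence within 50% of control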
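Assay system: RFP-PRO-GFP reporter HT1080 cells; read-out basis: GFP/RFP fluorescence ratio; benchmarks: DMSO wells and RFP-L50D-GFP cells; doses: 20 µM single dose, 1% DMSO; schedule: overnight cell settling, then overnight compound exposure, 37 °C, 5% CO2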
Tn7 DDE FP = inhibitors of Tn7 peptide binding to fibrin DD(E), primary screen, biochemical, fluorescence polarization, human fibrin, Tn7 probe; Fibrinogen beta chain (Homo sapiens), P02675; FP displacement of FITC-Tn7 peptide from fibrin DD(E); 0% = median of compound wells per plate; inhibition, % at 8.3 µM; hit rate 0.13% among 370,000; AID 720508, 2013;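 active means inhibition above the mean of compounds falling within the control limits plus 3 SD of them, cut at about 14% in these data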;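 further: 0% = plate median of compound wells and 100% = 10 µM Aha-Tn7 peptide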
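Measure: % inhibition scaled between sample-field median and high-control FP; Test system: human fibrin DD(E); Quantity: 2 µM final DD(E) protein; Doses: one dose, 8.3 µM nominal; Schedule: compound with protein 10 min, then 3 h after probe, room temperature; Detection: fluorescence polarization; Medium: Tris buffer with calcium and detergent, pH 7.8.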
Tn6 DDE FP = inhibitors of Tn6 peptide binding to fibrin DD(E), primary screen, biochemical, fluorescence polarization, human fibrin, Tn6 probe; Fibrin DD(E) TRITC-Tn6 fluorescence polarization displacement; inhibition, % at 8.3 µM; hit rate 0.21% among 370,000;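 active means inhibition above a per-campaign cutoff: mean of compounds within control limits plus 3 SD, cut at about 15% in these data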;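 further: 0% = median of all compound wells on the plate and 100% = blocking peptide control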
KLK7 zymogen act = proKLK7 zymogen activators, primary screen, biochemical, fluorescence intensity; Kallikrein-7 (Homo sapiens), P49862; purified proKLK7, EDANS-DABCYL substrate fluorescence; 100% is mature enzyme control, 0% vehicle; activation, % at 7 µM; hit rate 0.9% among 370,000;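 active means activation above the mean of all tested compounds plus 3 SD, computed per campaign excluding outliers beyond control limits, cut at about 13% in these data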
SKN-1 block = suppressors of acrylamide-induced Pgst-4::GFP reporter in worms, primary screen, SKN-1 inhibitor project, whole organism, uHTS, GFP/RFP fluorescence ratio, strain VP596. inhibition, % at 21.8 µM. hit rate 0.49% among 360,000. C. elegans VP596 Pgst-4::GFP/RFP ratio, 24 h;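 active means interference check ratio from 0.5 to 1.5 plus GFP to RFP signal ratio inhibition reaching or exceeding a fixed threshold, cut at about 30% in these data, passing the limit was not always enough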
The depositor's hits bear a star. A selection: hits, their analogues and other compounds. The true share with any hit is near 2.2%.

Results for Cc1cc(-c2csc(NC(=O)c3ccc(=O)n(C)n3)n2)c(C)n1CC1CCCO1 (stereo unspecified) ?
Neddylation inh: inactive; MT1-MMP act inh: 0; SKN-1 block: 39*

How did N#C/C(=C/C1=C(N2CCOCC2)C(=C/c2ccc(Cl)cc2)/CC1)C(=O)Nc1ccccc1F do in these assays?
Neddylation inh: inactive; MT1-MMP act inh: 8; Tn7 DDE FP: 3; Tn6 DDE FP: 1; KLK7 zymogen act: 1; SKN-1 block: 44*

What do the screens show for `Cc1ccc2c(COC(=O)CC3Sc4ccccc4NC3=O)cc(=O)oc2c1C` (stereo unspecified)?
Neddylation inh: inactive; MT1-MMP act inh: 1; Tn7 DDE FP: 2; Tn6 DDE FP: -9; KLK7 zymogen act: -1; SKN-1 block: 6

What do the screens show for `O=[N+]([O-])c1cccc(-c2noc(-c3ccco3)n2)c1`?
Neddylation inh: inactive; MT1-MMP act inh: 2; Tn7 DDE FP: -1; Tn6 DDE FP: -5; KLK7 zymogen act: 0; SKN-1 block: 53*

What do the screens show for `CCc1cc(=O)oc2cc(C)c(CN3CCCCC3)c(O)c12`?
Neddylation inh: inactive; MT1-MMP act inh: -3; Tn7 DDE FP: 13; Tn6 DDE FP: 4; KLK7 zymogen act: -1; SKN-1 block: 2

Results for COC(=O)c1cc(-c2cccc(OC)c2)n[nH]1 ?
Neddylation inh: inactive; MT1-MMP act inh: 4; Tn7 DDE FP: 1; Tn6 DDE FP: -5; KLK7 zymogen act: 0; SKN-1 block: 37*

What do the screens show for `Cc1cc(Nc2cccc([N+](=O)[O-])c2)n2c(nc3ccccc32)c1C#N`?
Neddylation inh: inactive; MT1-MMP act inh: -28; Tn7 DDE FP: 2; Tn6 DDE FP: 1; KLK7 zymogen act: -1; SKN-1 block: 23

How did CN(C(=O)COC(=O)C1c2ccccc2Oc2ccccc21)C1CCS(=O)(=O)C1 (stereo unspecified) do in these assays?
Neddylation inh: inactive; MT1-MMP act inh: 4; Tn7 DDE FP: -2; Tn6 DDE FP: -3; KLK7 zymogen act: -2; SKN-1 block: 48*

Results for O=C(c1cccc(-c2cncc3nccn23)c1)N1CCOCC1 ?
MT1-MMP act inh: -1; Tn7 DDE FP: -7; Tn6 DDE FP: 8; KLK7 zymogen act: 12; SKN-1 block: 3

Results for O=C(c1cccs1)c1ccc(-c2cccs2)s1 ?
MT1-MMP act inh: -1; Tn7 DDE FP: -3; Tn6 DDE FP: -8; KLK7 zymogen act: -20; SKN-1 block: 62*

What do the screens show for `C[C@@]12CCC=C[C@H]1[C@H](c1ccc3ccccc3c1/C=C/c1ccccc1)N(Cc1ccccc1)C2=O`?
Neddylation inh: inactive; MT1-MMP act inh: -4; Tn7 DDE FP: 0; Tn6 DDE FP: 8; KLK7 zymogen act: 0; SKN-1 block: 0

Results for O=C(c1cccs1)N1CCN(Cc2cn[nH]c2-c2ccc(F)cc2F)CC1 ?
Neddylation inh: inactive; MT1-MMP act inh: -4; Tn7 DDE FP: 4; Tn6 DDE FP: 0; KLK7 zymogen act: 0; SKN-1 block: 14

Results for CCOC(=O)C1=CN(Cc2cccc(F)c2)S(=O)(=O)N(C)C1c1cccc(OC)c1 (stereo unspecified) ?
Neddylation inh: inactive; MT1-MMP act inh: 0; Tn7 DDE FP: 1; Tn6 DDE FP: 8; KLK7 zymogen act: 0; SKN-1 block: -22

Results for CCOc1cc(CNCCSc2nnnn2C)cc(Br)c1OCc1ccc(F)cc1 ?
Neddylation inh: inactive; MT1-MMP act inh: -2; Tn7 DDE FP: 3; Tn6 DDE FP: -1; KLK7 zymogen act: 1; SKN-1 block: 68*

Results for CC(C)C(c1nnnn1Cc1ccco1)N1CCN(C2CCCC2)CC1 (stereo unspecified) ?
Neddylation inh: inactive; MT1-MMP act inh: 2; Tn7 DDE FP: -5; Tn6 DDE FP: -1; KLK7 zymogen act: -1; SKN-1 block: 51*
